# Columns and labels:
# [1] = test system: Aspergillus niger; assay: Antifungal activity against Aspergillus niger ATCC 16404 after 48 hrs by broth microdilution method; assay type: functional; details: ATCC 16404, 48 h
# Summary of the method: (§1)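 Susceptibility of filamentous fungi (molds) by broth microdilution per NCCLS M38-A in 96-well microplates. The MIC is read as the lowest inhibitory concentration. It is given as one number when replicate data fully agreed.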
# [2] = test system: Candida albicans; assay: Antifungal activity against Candida albicans ATCC 14053 after 48 hrs by broth microdilution method; assay type: functional; details: ATCC 14053, 48 h
# Summary of the method: (§2)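 Yeast susceptibility by broth microdilution per NCCLS M27-A in 96-well plates. MIC is the lowest concentration inhibiting growth. Where repeat runs fully coincided, a single value is reported.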
# [3] = Toxicity against human erythrocytes assessed as hemolytic activity at 5 ug/ml; assay type: cell-based, Erythrocyte; details: read-out: Activity
# Summary of the method: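 Lysis of erythrocytes in defibrinated human blood was measured under buffered conditions with compound at 5 µg/mL. Percent hemolysis is the mean of blood samples from two donors.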
# [4] = test system: Fusarium oxysporum; assay: Antifungal activity against Fusarium oxysporum VKM F-140 after 48 hrs by broth microdilution method; assay type: functional; summary of the method: as §1
# [5] = test system: Vanrija humicola; assay: Antifungal activity against Cryptococcus humicolus ATCC 9949 after 48 hrs by broth microdilution method; assay type: functional; details: ATCC 9949, 48 h; summary of the method: as §2
# [6] = test system: Candida albicans; assay: Antifungal activity against Candida albicans ATCC 10231after 48 hrs by broth microdilution method; assay type: functional; details: ATCC 10231, 48 h
Structure (SMILES),MIC [1],MIC [2],hemolysis at 5 ug/ml [3],MIC [4],MIC [5],MIC50 [6],MIC90 [6]
COC(=O)[C@H](CO)NC(=O)[C@H]1[C@@H]2C[C@@H](O[C@H]3O[C@@H](C)[C@H](O)[C@@H](N)[C@H]3O)/C=C/C=C/C=C/C=C/C=C/C=C/C=C/[C@H](C)[C@@H](O)[C@@H](C)[C@H](C)OC(=O)C[C@H](O)C[C@H](O)C[C@H](O)CC[C@@H](O)[C@H](O)C[C@](O)(C[C@@H]1O)O2,2 µg/mL,2 µg/mL,14%,4 µg/mL,2 µg/mL,,
CNC(=O)[C@H]1[C@@H]2C[C@@H](O[C@H]3O[C@@H](C)[C@H](O)[C@@H](N)[C@H]3O)/C=C/C=C/C=C/C=C/C=C/C=C/C=C/[C@H](C)[C@@H](O)[C@@H](C)[C@H](C)OC(=O)C[C@H](O)C[C@H](O)C[C@H](O)CC[C@@H](O)[C@H](O)C[C@](O)(C[C@@H]1O)O2,2 µg/mL,2 µg/mL,5%,8 µg/mL,1 µg/mL,,
C[C@@H]1[C@H](O)[C@@H](C)/C=C/C=C/C=C/C=C/C=C/C=C/C=C/[C@H](O[C@H]2O[C@@H](C)[C@H](O)[C@@H](N)[C@H]2O)C[C@@H]2O[C@](O)(C[C@@H](O)[C@H](O)CC[C@@H](O)C[C@@H](O)C[C@@H](O)CC(=O)O[C@H]1C)C[C@H](O)[C@H]2C(N)=O,4 µg/mL,2 µg/mL,8%,4 µg/mL,2 µg/mL,,
CCOC(=O)CNC(=O)[C@H]1[C@@H]2C[C@@H](O[C@H]3O[C@@H](C)[C@H](O)[C@@H](N)[C@H]3O)/C=C/C=C/C=C/C=C/C=C/C=C/C=C/[C@H](C)[C@@H](O)[C@@H](C)[C@H](C)OC(=O)C[C@H](O)C[C@H](O)C[C@H](O)CC[C@@H](O)[C@H](O)C[C@](O)(C[C@@H]1O)O2,2 µg/mL,1 µg/mL,38%,4 µg/mL,1 µg/mL,0.15 µg/mL,0.36 µg/mL
COC(=O)C(CO)NC(=O)[C@H]1[C@@H]2C[C@@H](O[C@H]3O[C@@H](C)[C@H](O)[C@@H](N)[C@H]3O)/C=C/C=C/C=C/C=C/C=C/C=C/C=C/[C@H](C)[C@@H](O)[C@@H](C)[C@H](C)OC(=O)C[C@H](O)C[C@H](O)C[C@H](O)CC[C@@H](O)[C@H](O)C[C@](O)(C[C@@H]1O)O2 (stereo partly drawn),4 µg/mL,2 µg/mL,4%,4 µg/mL,2 µg/mL,,
C[C@@H]1[C@H](O)[C@@H](C)/C=C/C=C/C=C/C=C/C=C/C=C/C=C/[C@H](O[C@H]2O[C@@H](C)[C@H](O)[C@@H](N)[C@H]2O)C[C@@H]2O[C@](O)(C[C@@H](O)[C@H](O)CC[C@@H](O)C[C@@H](O)C[C@@H](O)CC(=O)O[C@H]1C)C[C@H](O)[C@H]2C(=O)NCCCO,2 µg/mL,1 µg/mL,4%,2 µg/mL,1 µg/mL,0.09 µg/mL,0.27 µg/mL
C[C@@H]1[C@H](O)[C@@H](C)/C=C/C=C/C=C/C=C/C=C/C=C/C=C/[C@H](O[C@H]2O[C@@H](C)[C@H](O)[C@@H](N)[C@H]2O)C[C@@H]2O[C@](O)(C[C@@H](O)[C@H](O)CC[C@@H](O)C[C@@H](O)C[C@@H](O)CC(=O)O[C@H]1C)C[C@H](O)[C@H]2C(=O)N[C@H]1[C@H](O)[C@@H](O)[C@H](CO)O[C@H]1O,2 µg/mL,1 µg/mL,3%,8 µg/mL,1 µg/mL,,
COC(=O)[C@@H](NC(=O)[C@H]1[C@@H]2C[C@@H](O[C@H]3O[C@@H](C)[C@H](O)[C@@H](N)[C@H]3O)/C=C/C=C/C=C/C=C/C=C/C=C/C=C/[C@H](C)[C@@H](O)[C@@H](C)[C@H](C)OC(=O)C[C@H](O)C[C@H](O)C[C@H](O)CC[C@@H](O)[C@H](O)C[C@](O)(C[C@@H]1O)O2)C(C)C,4 µg/mL,2 µg/mL,,8 µg/mL,2 µg/mL,,
C[C@@H]1[C@H](O)[C@@H](C)/C=C/C=C/C=C/C=C/C=C/C=C/C=C/[C@H](O[C@H]2O[C@@H](C)[C@H](O)[C@@H](N)[C@H]2O)C[C@@H]2O[C@](O)(C[C@@H](O)[C@H](O)CC[C@@H](O)C[C@@H](O)C[C@@H](O)CC(=O)O[C@H]1C)C[C@H](O)[C@H]2C(=O)NCCO,4 µg/mL,2 µg/mL,3%,4 µg/mL,4 µg/mL,,
C[C@@H]1[C@H](O)[C@@H](C)/C=C/C=C/C=C/C=C/C=C/C=C/C=C/[C@H](O[C@H]2O[C@@H](C)[C@H](O)[C@@H](NC[C@]3(O)OC[C@@H](O)[C@@H](O)[C@@H]3O)[C@H]2O)C[C@@H]2O[C@](O)(C[C@@H](O)[C@H](O)CC[C@@H](O)C[C@@H](O)C[C@@H](O)CC(=O)O[C@H]1C)C[C@H](O)[C@H]2C(=O)O,2 µg/mL,1 µg/mL,5%,8 µg/mL,1 µg/mL,,
